# In the library only some 2.4% were active in any assay of this set; here they are far more common.
# SR-BI DiI-HDL act = SR-BI HDL lipid transfer activation. CHO ldlA[mSR-BI] cells, DiI-HDL uptake fluorescence, 3 h; 100 = double the neutral-control signal. activation, % at 12.5 µM. actives 0.096% (n = 320,000);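 active means mean replicate activation of at least 60% and every replicate at or above 60%; inconclusive means mean or all-replicate condition met, but not both; inactive means mean below 60% and not all replicates reaching 60%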;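 further: 0% = median plate neutral-control signal and 100% = twice that signal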
#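 Test system: SR-BI-overexpressing, LDLR-lacking CHO cells; Also added: labelled HDL, 10 µg/mL; Measured by: bottom-read cell fluorescence after medium removal, ex 550/em 595 nm; Timing: 3 h uptake period with compound, 37 °C; Buffer or medium: F12, 0.5% BSA, 25 mM HEPES; Doses: single compound concentration, delivered by pin transfer.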
# Calb FLC = C. albicans growth modulation with fluconazole. AID 1979. C. albicans CaCi-2 + fluconazole, Alamar Blue growth, 48 h. actives 0.57% (n = 300,000). growth inhibition, % (no concentration beside the values);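 active means growth inhibition above about 58% in most replicates, limit read from the data, passing the limit was not always enough; inconclusive means exactly half the replicates above a set limit; inactive means most replicates below a set limit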;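 further: all wells also contain fluconazole at 8 µg/ml as a sub-toxic cotreatment; 0% = median of DMSO wells and 100% = median of geldanamycin control wells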
# beta cell repl = induces beta-cell replication in MIN6 cells; MIN6 cells proliferation, ATPlite luminescence, 48 h; cells starved in 0.2% serum; 100% = growth in 10% serum; proliferation, % at 10 µM; actives 0.29% (n = 330,000); AID 2380;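 active means compounds whose signal lies at least 3.5 SD above the mean of all wells on their plate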;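 further: 0% = DMSO-treated cells in low-serum medium and 100% = 10% serum control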
# m5-HT2A agonist = agonists of mouse serotonin 5-HT2A receptor (HTR2A) | actives 0.66% (n = 360,000) | activation, % at 7.6 µM | CHO-K1 mHTR2A beta-arrestin complementation, luminescence; percent of 30 µM serotonin response;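 active means activation above a run cutoff, the mean activation of all tested compounds plus 3 SD, cut at about 14% in these data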;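 further: 0% = plate median of compound wells and 100% = 30 µM serotonin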
# SR-BI HDL uptake = mouse SR-BI HDL lipid transfer inhibition. ldlA[mSR-BI] CHO cells, DiI-HDL uptake fluorescence, 3 h. actives 0.96% (n = 320,000). inhibition, % at 12.5 µM. Q61009. AID 488896;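 active means mean replicate inhibition of at least 70% and a set share of replicates each scoring 70 or more; inconclusive means meets just one of the two criteria; inactive means fails both criteria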;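 further: 0% = median of neutral control wells and 100% = median of positive control wells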
# Target sequence (Q61009 whole entry, looked up): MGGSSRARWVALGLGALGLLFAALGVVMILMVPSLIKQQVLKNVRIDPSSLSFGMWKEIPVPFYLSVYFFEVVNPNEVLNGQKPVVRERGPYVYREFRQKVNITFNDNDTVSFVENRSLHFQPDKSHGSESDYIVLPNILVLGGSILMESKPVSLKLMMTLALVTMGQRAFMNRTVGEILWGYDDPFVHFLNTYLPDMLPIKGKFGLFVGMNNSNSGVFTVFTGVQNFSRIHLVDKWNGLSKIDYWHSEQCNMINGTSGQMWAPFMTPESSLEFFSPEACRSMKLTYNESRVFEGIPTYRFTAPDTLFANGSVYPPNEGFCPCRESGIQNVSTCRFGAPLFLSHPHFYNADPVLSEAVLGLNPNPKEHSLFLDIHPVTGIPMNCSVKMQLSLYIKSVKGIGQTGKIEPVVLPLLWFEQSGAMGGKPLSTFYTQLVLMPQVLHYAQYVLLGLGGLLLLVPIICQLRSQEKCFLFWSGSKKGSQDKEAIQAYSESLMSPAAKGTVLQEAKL
# Ins promoter up = MIN6 insulin promoter up-regulation; MIN6 insulin promoter-GFP reporter, high-content imaging; hits give high values; z-score at 5 µM; actives 0.3% (n = 190,000);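 active means z-score above 3 at 5 µM with at least 500 cells counted in the well; inconclusive means wells under 500 cells, flagged as cytotoxic or low count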
# * = called active by the depositor; ? = inconclusive; nt = no result shown.
SMILES,SR-BI DiI-HDL act,Calb FLC,beta cell repl,m5-HT2A agonist,SR-BI HDL uptake,Ins promoter up
O=C(Nc1ccccc1N1CCOCC1)c1cc2ccccc2o1,nt,2,-1,7,nt,nt
O=c1nc(/C=C/c2cc([N+](=O)[O-])ccc2Cl)cc(C(F)(F)F)[nH]1,21,89*,-6,-1,-21,1.1
CC1(C)CC(N2CCN(Cc3ccccc3)CC2)=CC(=[N+]2CCCCC2)C1,9,83*,-6,0,-9,?
COc1ccccc1S(=O)(=O)N[C@@H]1CC[C@@H](CCn2cc(C3CC3)nn2)O[C@@H]1CO,nt,nt,nt,4,nt,nt
CC(=O)c1ccc(S(=O)(=O)NCCOc2ccccc2)cc1,nt,nt,nt,-3,nt,nt
O=C(Nc1ccc(NC(=O)c2cc3ccccc3o2)cc1)c1ccc2c(c1)OCCO2,-73,36,0,2,73*,-0.33
O=C(N/N=C/c1ccc([N+](=O)[O-])o1)c1cc(-c2ccc(-c3ccccc3)cc2)nc2ccccc12,-118,-14,-6,0,118*,-1.2
O=C(N/N=C/c1cc([N+](=O)[O-])ccc1O)c1c[nH]c2ccccc12,nt,2,-1,1,nt,nt
O=C(CCn1c(=S)oc2ccccc21)Nc1cc([N+](=O)[O-])ccc1F,-36,3,-2,-4,36,nt
CC1CCN(CC(O)COC2CC(C)CCC2C(C)C)CC1 (configuration not stated),11,-22,-3,-4,-11,-0.17
O=C(CCl)N1c2ccccc2SCC1c1ccccc1 (configuration not stated),13,82*,-4,5,-13,nt
COc1cc(C(=O)OCCN2CCOCC2)cc(OC)c1OC,7,5,-2,3,-7,-0.01
CCCCCNC(=O)C(c1ccnc2ccccc12)n1c(=O)c(-c2cc3ccccc3[nH]2)nc2ccccc21 (configuration not stated),nt,nt,nt,1,nt,nt
CC[C@]12c3[nH]c4ccc(Cl)cc4c3CCN1C(=O)[C@@H](CC(=O)NCc1ccc(OC)c(OC)c1)C[C@@H]2C(=O)N1CCN(C(=O)c2ccco2)CC1,-78,nt,nt,-3,78*,nt
CCCCCCCOC(=O)C[N+](C)(C)CCOC1CC2CCC1(C)C2(C)C (configuration not stated),69*,107*,nt,-5,-69,?
CC(C)(C)S(=O)N1Cc2cc(C(=O)N3CCOCC3)nc(-c3cccc(Br)c3)c2[C@@H]1CCO (some centres not stated),nt,nt,nt,0,nt,nt
N/C(=N\OC(=O)N1c2ccccc2Sc2ccccc21)c1ccccc1,-31,94*,-6,-3,31,-3.3
CCCCCc1ccc(OCCCC[n+]2ccccc2)c(CCCCC)c1,13,100*,-6,-10,-13,?
COc1ccc(NS(=O)(=O)c2cccc(C(=O)NCC(c3ccco3)N(C)C)c2)cc1 (configuration not stated),-7,-5,2,-12,7,nt
CC1=C([N+](=O)[O-])C(c2ccccc2Cl)NC(=O)N1C (configuration not stated),0,-4,-3,0,0,nt
CCCN1C(=O)/C(=C/C=C2\N(CC)c3ccccc3C2(C)C)SC1=S,-48,10,-6,2,48,nt
COc1ccc([C@H]2C[C@@H](O)[C@H](n3cc(COC(=O)c4ccccc4)nn3)CN2C(=O)c2cccs2)cc1,nt,nt,nt,-1,nt,nt
CC(C)C(=O)Nc1ccc(Nc2ccccc2)cc1,-4,-6,-3,-4,4,0.11
CC(C)c1noc2ncc(C(=O)c3cc(Cl)cc(Cl)c3O)cc12,11,99*,-7,7,-11,-1.6
CC(=O)c1ccc2c(c1)N(Cc1ccccc1Cl)C(=O)C(C)S2 (configuration not stated),nt,nt,nt,-2,nt,nt
SMILES,SR-BI DiI-HDL act,Calb FLC,beta cell repl,m5-HT2A agonist,SR-BI HDL uptake,Ins promoter up
C[C@H](NC(=O)[C@@H]1CSC2c3ccccc3C(=O)N21)C(=O)NC1CCCCC1 (some centres not stated),8,6,-3,1,-8,nt
Nc1ccc(C(=O)N/N=C\c2cc(N=Nc3cccc4ccccc34)ccc2O)cc1,-122,32,-7,-1,122*,-0.72
O=C(N/N=C/c1ccc[nH]1)c1cc(-c2ccc(Cl)cc2)nc2ccccc12,-93,3,-6,-13,93*,-1.4
O=C(Nc1ccc(N2CCOCC2)c(Cl)c1)c1cc2ccccc2o1,-85,2,-2,1,85*,-1.6
CSc1cccc(NC(=O)/C=C/c2ccccc2)c1,-58,22,-2,-6,73*,0
CN(c1cccc(NC(=O)CCSc2ccccc2)c1)S(C)(=O)=O,13,-23,1,-3,-13,nt
CC1=C(C(=O)N(C(C)C)C(C)C)CC(CC(=O)NCCc2ccccn2)C(=O)N1Cc1ccc(F)cc1 (configuration not stated),nt,nt,nt,2,nt,nt
Cc1cc(C)c2c(c1)/C(=c1/sc3n(c1=O)CN(c1ccccc1)CN=3)C(=O)N2,-2,26,-4,-6,2,nt
COC(=O)[C@H](Cc1ccccc1)NC(=O)Cn1ccc(NC(=O)OCc2ccccc2)nc1=O,16,nt,-5,-1,-16,nt
O=C(Nc1cccc(-c2csc(Nc3cccc(C(F)(F)F)c3)n2)c1)c1cc([N+](=O)[O-])cc(C(F)(F)F)c1,-107,-4,-8,-3,107*,?
CC1(C)Nc2ccccc2N(Cc2ccc([N+](=O)[O-])cc2)C1=O,-55,14,2,-1,55,-0.07
N#C/C=C/C(=C\Nc1ccc(Cl)cc1)S(=O)(=O)c1ccccc1,-85,0,-4,6,85*,nt
COc1ccccc1OCC(=O)N/N=C/C=C/c1ccc([N+](=O)[O-])o1,1,94*,-5,1,-1,nt
Cc1ccc(C2(C(F)(F)F)N=C3Sc4cc(C)ccc4N3C(=O)N2)cc1 (configuration not stated),nt,-6,-4,nt,nt,3.5*
CN(C)Cc1cc(C(C)(C)c2ccccc2)ccc1O,1,nt,nt,-7,-1,nt
COc1ccc(OC)c(S(=O)(=O)N/N=C\c2cn(CC(N)=O)c3ccccc23)c1,0,0,2,6,0,nt
O=C(Nc1cccc(NC(=O)c2ccc(F)cc2)c1)c1ccc(F)cc1,-76,4,1,1,76*,nt
CCOC(=O)c1ccc(S(=O)(=O)N2CCC(C(=O)OCC)CC2)cc1,11,-7,1,-2,-11,0.16
Cc1ccc(S(=O)(=O)N2CCOCC2)cc1NC(=O)CNCc1ccc(Cl)cc1Cl,-20,nt,-2,-1,20,nt
CCc1nc(Nc2ccc(N3CCN(C(C)=O)CC3)cc2)c2oc3ccccc3c2n1,-75,6,-2,2,75*,-4.5
O=C(CNC(=O)c1sc2ccccc2c1Cl)NCc1ccc(F)cc1,8,5,-4,1,-8,nt

# Assay outcomes as filed in PubChem BioAssay.
